Measurements taken from ChEMBL document CHEMBL1142888, “Synthesis, antimicrobial, and anti-inflammatory activities of novel 2-(1-adamantyl)-5-substituted-1,3,4-oxadiazoles and 2-(1-adamantylamino)-5-substituted-1,3,4-thiadiazoles” (2007).
Values after ≈ are worked out from the molar mass of the structure shown.

Key:
Rattus norvegicus [1] = test: Antiinflammatory effect on carrageenan-induced paw oedema Sprague-Dawley rat assessed as reduction of paw oedema at 20 mg/kg, ip; type: functional; parameters: scale not given: the % may be the effect or the level left; details: route intraperitoneal
Method in brief: (§1)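 Rats in groups of five, acclimatised two days, given compound (20, 40, 60 mg/kg) or indomethacin (10 mg/kg) i.p. as suspension in 1 ml 0.5% aqueous carboxymethyl cellulose 1 h before 0.1 ml 1% carrageenin in saline into right hind plantar tissue; left paw got saline. Paw volume by water plethysmometer at 4 h; % protection vs vehicle control; mean ± S.E.M., Student's t test.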

Bacillus subtilis [2] = test: Antimicrobial activity against Bacillus subtilis IFO 3007 at 200 ug/disc after 24 hrs; type: functional; details: IFO 3007, 24 h, read-out: IZ
Pseudomonas aeruginosa [3] = test: Antimicrobial activity against Pseudomonas aeruginosa IFO 3448 at 200 ug/disc; type: functional; details: read-out: IZ
Escherichia coli [4] = test: Antimicrobial activity against Escherichia coli IFO 3301 at 200 ug/disc after 24 hrs; type: functional; details: IFO 3301, 24 h, read-out: IZ
Rattus norvegicus [5] = test: Antiinflammatory effect on carrageenan-induced paw oedema Sprague-Dawley rat assessed as reduction of paw oedema at 40 mg/kg, ip; type: functional; parameters: scale not given: the % may be the effect or the level left; details: route intraperitoneal; method in brief: as §1
Staphylococcus aureus [6] = test: Antimicrobial activity against Staphylococcus aureus IFO 3060 at 200 ug/disc after 24 hrs; type: functional; details: IFO 3060, 24 h, read-out: IZ
Candida albicans [7] = test: Antimicrobial activity against Candida albicans IFO 0583 at 200 ug/disc after 48 hrs; type: functional; details: IFO 0583, 48 h, read-out: IZ
Rattus norvegicus [8] = test: Antiinflammatory effect on carrageenan-induced paw oedema Sprague-Dawley rat assessed as reduction of paw oedema at 60 mg/kg, ip; type: functional; parameters: scale not given: the % may be the effect or the level left; details: route intraperitoneal; method in brief: as §1
Candida albicans [9] = test: Antimicrobial activity against Candida albicans IFO 0583 after 48 hrs; type: functional; details: IFO 0583, 48 h
Bacillus subtilis [10] = test: Antimicrobial activity against Bacillus subtilis IFO 3007 after 24 hrs; type: functional; details: IFO 3007, 24 h
Staphylococcus aureus [11] = test: Antimicrobial activity against Staphylococcus aureus IFO 3060 after 24 hrs; type: functional; details: IFO 3060, 24 h
Escherichia coli [12] = test: Antimicrobial activity against Escherichia coli IFO 3301 after 24 hrs; type: functional; details: IFO 3301, 24 h
Escherichia coli [13] = test: Antimicrobial activity against Escherichia coli IFO 3301 at 100 ug/disc after 24 hrs; type: functional; details: IFO 3301, 24 h, read-out: IZ
Staphylococcus aureus [14] = test: Antimicrobial activity against Staphylococcus aureus IFO 3060 at 100 ug/disc after 24 hrs; type: functional; details: IFO 3060, 24 h, read-out: IZ
Bacillus subtilis [15] = test: Antimicrobial activity against Bacillus subtilis IFO 3007 at 100 ug/disc after 24 hrs; type: functional; details: IFO 3007, 24 h, read-out: IZ
Pseudomonas aeruginosa [16] = test: Antimicrobial activity against Pseudomonas aeruginosa IFO 3448 at 100 ug/disc; type: functional; details: read-out: IZ
Pseudomonas aeruginosa [17] = test: microbe, parasite or virus in culture; details: IFO 3448
Candida albicans [18] = test: Antimicrobial activity against Candida albicans IFO 0583 at 100 ug/disc after 48 hrs; type: functional; details: IFO 0583, 48 h, read-out: IZ
Rattus norvegicus [19] = test: Antiinflammatory effect on carrageenan-induced paw oedema Sprague-Dawley rat assessed as reduction of paw oedema at 10 mg/kg, ip; type: functional; parameters: scale not given: the % may be the effect or the level left; details: route intraperitoneal; method in brief: as §1

| SMILES | Activity (Rattus norvegicus [1]) [%] | zone of inhibition at 200 µg/disc (Bacillus subtilis [2]) [mm] | zone of inhibition at 200 µg/disc (Pseudomonas aeruginosa [3]) [mm] | zone of inhibition at 200 µg/disc (Escherichia coli [4]) [mm] | Activity (Rattus norvegicus [5]) [%] | zone of inhibition at 200 µg/disc (Staphylococcus aureus [6]) [mm] | zone of inhibition at 200 µg/disc (Candida albicans [7]) [mm] | Activity (Rattus norvegicus [8]) [%] | MIC (Candida albicans [9]) [µg/mL] | MIC (Bacillus subtilis [10]) [µg/mL] | MIC (Staphylococcus aureus [11]) [µg/mL] | MIC (Escherichia coli [12]) [µg/mL] | zone of inhibition at 100 µg/disc (Escherichia coli [13]) [mm] | zone of inhibition at 100 µg/disc (Staphylococcus aureus [14]) [mm] | zone of inhibition at 100 µg/disc (Bacillus subtilis [15]) [mm] | zone of inhibition at 100 µg/disc (Pseudomonas aeruginosa [16]) [mm] | MIC (Pseudomonas aeruginosa [17]) [µg/mL] | zone of inhibition at 100 µg/disc (Candida albicans [18]) [mm] | Activity (Rattus norvegicus [19]) [%] |
| --- | --- | --- | --- | --- | --- | --- | --- | --- | --- | --- | --- | --- | --- | --- | --- | --- | --- | --- | --- |
| O=[N+]([O-])c1cc(-c2nnc(C34CC5CC(CC(C5)C3)C4)o2)cc([N+](=O)[O-])c1 | 4.16 | < 10 | < 10 | < 10 | 5.22 | < 10 | < 10 | 3.66 | – | – | – | – | – | – | – | – | – | – | – |
| c1csc(-c2nnc(C34CC5CC(CC(C5)C3)C4)o2)c1 | 35.95 | 18 | 12 | 11 | 49.77 | 14 | 16 | 63.72 | 2 (≈ 6.98 µM) | 2 (≈ 6.98 µM) | – | – | – | – | – | – | – | – | – |
| Clc1ccc(-c2nnc(NC34CC5CC(CC(C5)C3)C4)s2)cc1 | 21.63 | 16 | < 10 | 12 | 37.02 | 18 | < 10 | 37.11 | – | – | 2 (≈ 5.78 µM) | – | – | – | – | – | – | – | – |
| Fc1ccc(-c2nnc(C34CC5CC(CC(C5)C3)C4)o2)cc1 | 11.72 | 12 | < 10 | < 10 | 29.15 | < 10 | < 10 | 38.62 | – | – | – | – | – | – | – | – | – | – | – |
| Clc1ccc(-c2nnc(C34CC5CC(CC(C5)C3)C4)o2)cc1 | 34.5 | 13 | < 10 | 10 | 44.66 | < 10 | < 10 | 50.71 | – | – | – | – | – | – | – | – | – | – | – |
| O=C(NNC(=S)NC12CC3CC(CC(C3)C1)C2)c1ccc([N+](=O)[O-])cc1 | 0.76 | 24 | 15 | 19 | – | 20 | < 10 | – | – | 0.5 (≈ 1.34 µM) | 1 (≈ 2.67 µM) | 2 (≈ 5.34 µM) | – | – | – | – | – | – | – |
| O=C(NNC(=S)NC12CC3CC(CC(C3)C1)C2)C12CC3CC(CC(C3)C1)C2 | 11.34 | < 10 | < 10 | < 10 | 13.08 | < 10 | 16 | 10.12 | 4 (≈ 10.3 µM) | – | – | – | – | – | – | – | – | – | – |
| O=C(NNC(=S)NC12CC3CC(CC(C3)C1)C2)c1cccs1 | 0.96 | 18 | < 10 | 10 | 2.16 | < 10 | < 10 | – | – | 4 (≈ 11.9 µM) | – | – | – | – | – | – | – | – | – |
| Fc1ccc(-c2nnc(NC34CC5CC(CC(C5)C3)C4)s2)cc1 | 18.02 | 10 | < 10 | 10 | 35.55 | 14 | < 10 | 39.35 | – | – | – | – | – | – | – | – | – | – | – |
| O=[N+]([O-])c1ccc(-c2nnc(NC34CC5CC(CC(C5)C3)C4)s2)cc1 | 9.11 | 18 | 12 | 17 | 10.1 | 16 | < 10 | 10.74 | – | 2 (≈ 5.61 µM) | 2 (≈ 5.61 µM) | 1 (≈ 2.81 µM) | – | – | – | – | – | – | – |
| C1C2CC3CC1CC(Nc1nnc(C45CC6CC(CC(C6)C4)C5)s1)(C2)C3 | 31.6 | < 10 | – | < 10 | 39.65 | < 10 | 18 | 44.14 | 2 (≈ 5.41 µM) | – | – | – | – | – | – | – | – | – | – |
| Brc1ccc(-c2nnc(C34CC5CC(CC(C5)C3)C4)o2)cc1 | 11.6 | 14 | < 10 | < 10 | 13.15 | < 10 | < 10 | 13.01 | – | – | – | – | – | – | – | – | – | – | – |
| O=[N+]([O-])c1ccc(-c2nnc(C34CC5CC(CC(C5)C3)C4)o2)cc1 | 9.92 | < 10 | < 10 | < 10 | 13.56 | < 10 | < 10 | 12.08 | – | – | – | – | – | – | – | – | – | – | – |
| COc1ccc(-c2nnc(C34CC5CC(CC(C5)C3)C4)o2)cc1OC | 36.73 | 24 | < 10 | 12 | 53.61 | 18 | < 10 | 70.2 | – | 0.5 (≈ 1.47 µM) | 2 (≈ 5.88 µM) | – | – | – | – | – | – | – | – |
| O=C(NNC(=S)NC12CC3CC(CC(C3)C1)C2)c1ccccc1 | 2.32 | 22 | < 10 | 16 | 1.8 | < 10 | < 10 | – | – | 1 (≈ 3.04 µM) | – | 4 (≈ 12.1 µM) | – | – | – | – | – | – | – |
| CC1(C)S[C@@H]2[C@H](NC(=O)[C@H](N)c3ccccc3)C(=O)N2[C@H]1C(=O)O [AMPICILLIN] | – | – | – | – | – | – | – | – | – | 0.5 (≈ 1.43 µM) | 1 (≈ 2.86 µM) | – | 16 | 19 | 18 | 15 | 2 (≈ 5.72 µM) | – | – |
| Clc1ccccc1C(c1ccccc1)(c1ccccc1)n1ccnc1 [CLOTRIMAZOLE] | – | – | – | – | – | – | – | – | 2 (≈ 5.8 µM) | – | – | – | – | – | – | – | – | 21 | – |
| COc1ccc2c(c1)c(CC(=O)O)c(C)n2C(=O)c1ccc(Cl)cc1 [INDOMETHACIN] | – | – | – | – | – | – | – | – | – | – | – | – | – | – | – | – | – | – | 60.4 |
